{
  "source": "ChEMBL document CHEMBL4325893",
  "about": "“Synthesis and antibacterial profiles of targeted triclosan derivatives” (2019)",
  "key": {"[1]": {"test": "Antibacterial activity against Salmonella enterica subspecies enterica serotype Dublin OCC 627 after 18 hrs", "assay_type": "functional, Salmonella enterica subsp. enterica serovar Dublin", "conditions": "OCC 627, 18 h", "outline": "(§1)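 Broth microdilution in Nutrient Broth No. 2; stocks in ethanol diluted to 0.01–128 µg/ml (triclosan) or 0.25–256 µg/ml (glycosides). Overnight 37 °C NB2 cultures diluted 1 in 10^4 in saline and added to the dilutions. Incubation at 37 °C with agitation, OD read every 15 min; MIC is the lowest concentration preventing any OD rise after 18 h.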"}, "Hafnia alvei": {"test_system": "Hafnia alvei", "test": "Antibacterial activity against Hafnia alvei 13337 after 18 hrs", "assay_type": "functional", "conditions": "Hafnia alvei, 13337, 18 h", "outline": "as §1"}, "Proteus mirabilis": {"test_system": "Proteus mirabilis", "test": "Antibacterial activity against Proteus mirabilis ATCC 12453 after 18 hrs", "assay_type": "functional", "conditions": "ATCC 12453, 18 h", "outline": "as §1"}, "[2]": {"test": "Antibacterial activity against Salmonella enterica subspecies enterica serotype Pullorum OCC 273 after 18 hrs", "assay_type": "functional, Salmonella enterica subsp. enterica serovar Pullorum", "conditions": "OCC 273, 18 h", "outline": "as §1"}, "[3]": {"test_system": "Staphylococcus haemolyticus", "test": "Antibacterial activity against Staphylococcus haemolyticus OCC 2223 after 18 hrs", "assay_type": "functional", "conditions": "OCC 2223, 18 h", "outline": "(§2)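 Broth microdilution in Nutrient Broth No. 2. Ethanol stocks were diluted in broth to 0.01–128 µg/ml for triclosan and 0.25–256 µg/ml for glycosides. Overnight 37°C NB2 cultures were diluted 1 in 10^4 in saline and added to the wells. Plates were incubated at 37°C with OD read every 15 min after agitation. MIC was the lowest concentration giving no OD increase at 18 h.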"}, "Klebsiella pneumoniae [4]": {"test_system": "Klebsiella pneumoniae", "test": "Antibacterial activity against Klebsiella pneumoniae ATCC 10031 after 18 hrs", "assay_type": "functional", "conditions": "ATCC 10031, 18 h", "outline": "as §1"}, "Staphylococcus aureus [5]": {"test_system": "Staphylococcus aureus", "test": "Antibacterial activity against Staphylococcus aureus ATCC 6538 after 18 hrs", "assay_type": "functional", "conditions": "ATCC 6538, 18 h", "outline": "as §1"}, "Streptococcus agalactiae": {"test_system": "Streptococcus agalactiae", "test": "Antibacterial activity against Streptococcus agalactiae OCC 182 after 18 hrs", "assay_type": "functional", "conditions": "OCC 182, 18 h", "outline": "as §2"}, "Escherichia coli [6]": {"test_system": "Escherichia coli", "test": "Antibacterial activity against Escherichia coli ATCC 10536 after 18 hrs", "assay_type": "functional", "conditions": "ATCC 10536, 18 h", "outline": "as §1"}, "Citrobacter freundii": {"test_system": "Citrobacter freundii", "test": "Antibacterial activity against Citrobacter freundii 8090 after 18 hrs", "assay_type": "functional", "conditions": "Citrobacter freundii, 8090, 18 h", "outline": "as §1"}, "Staphylococcus aureus [7]": {"test_system": "Staphylococcus aureus", "test": "Antibacterial activity against Staphylococcus aureus ATCC 25923 after 18 hrs", "assay_type": "functional", "conditions": "ATCC 25923, 18 h", "outline": "as §1"}, "Salmonella typhimurium": {"test_system": "Salmonella typhimurium", "test": "Antibacterial activity against Salmonella enterica subspecies enterica serotype typhimurium ATCC 14028 after 18 hrs", "assay_type": "functional, Salmonella enterica subsp. enterica serovar Typhimurium", "conditions": "ATCC 14028, 18 h", "outline": "as §1"}, "Enterococcus faecium": {"test_system": "Enterococcus faecium", "test": "Antibacterial activity against Enterococcus faecium ATCC 19434 after 18 hrs", "assay_type": "functional", "conditions": "ATCC 19434, 18 h", "outline": "as §1"}, "Escherichia coli [8]": {"test_system": "Escherichia coli", "test": "Antibacterial activity against Escherichia coli 700728 after 18 hrs", "assay_type": "functional", "conditions": "Escherichia coli, 700728, 18 h", "outline": "as §1"}, "Escherichia coli [9]": {"test_system": "Escherichia coli", "test": "Antibacterial activity against Escherichia coli ATCC 35218 after 18 hrs", "assay_type": "functional", "conditions": "ATCC 35218, 18 h", "outline": "as §1"}, "Klebsiella aerogenes": {"test_system": "Klebsiella aerogenes", "test": "Antibacterial activity against Klebsiella aerogenes NCTC 8167 after 18 hrs", "assay_type": "functional", "conditions": "NCTC 8167, 18 h", "outline": "as §1"}, "[10]": {"test": "Antibacterial activity against Salmonella enterica subspecies enterica serotype Virchow NCTC 5742 after 18 hrs", "assay_type": "functional, Salmonella enterica subsp. enterica serovar Virchow", "conditions": "NCTC 5742, 18 h", "outline": "as §1"}, "Staphylococcus aureus [11]": {"test_system": "Staphylococcus aureus", "test": "Antibacterial activity against Staphylococcus aureus ATCC 6538P after 18 hrs", "assay_type": "functional", "outline": "as §1"}, "Enterococcus faecalis": {"test_system": "Enterococcus faecalis", "test": "Antibacterial activity against Enterococcus faecalis ATCC 33186 after 18 hrs", "assay_type": "functional", "conditions": "ATCC 33186, 18 h", "outline": "as §1"}, "[12]": {"test_system": "Staphylococcus saprophyticus", "test": "Antibacterial activity against Staphylococcus saprophyticus ATCC 15305 after 18 hrs", "assay_type": "functional", "conditions": "ATCC 15305, 18 h", "outline": "as §2"}, "Aeromonas hydrophila": {"test_system": "Aeromonas hydrophila", "test": "Antibacterial activity against Aeromonas hydrophila OCC 778 after 18 hrs", "assay_type": "functional", "conditions": "OCC 778, 18 h", "outline": "as §1"}, "Streptococcus pneumoniae": {"test_system": "Streptococcus pneumoniae", "test": "Antibacterial activity against Streptococcus pneumoniae ATCC 49619 after 18 hrs", "assay_type": "functional", "conditions": "ATCC 49619, 18 h", "outline": "as §2"}, "[13]": {"test_system": "Staphylococcus epidermidis", "test": "Antibacterial activity against Staphylococcus epidermidis 155 after 18 hrs", "assay_type": "functional", "conditions": "Staphylococcus epidermidis, 155, 18 h", "outline": "as §1"}, "Klebsiella pneumoniae [14]": {"test_system": "Klebsiella pneumoniae", "test": "Antibacterial activity against Klebsiella pneumoniae ATCC 13883 after 18 hrs", "assay_type": "functional", "conditions": "ATCC 13883, 18 h", "outline": "as §1"}, "[15]": {"test": "Antibacterial activity against Salmonella enterica subspecies enterica serotype Nottingham NCTC 7832 after 18 hrs", "assay_type": "functional, Salmonella enterica subsp. enterica serovar Nottingham", "conditions": "NCTC 7832, 18 h", "outline": "as §1"}, "[16]": {"test_system": "Staphylococcus epidermidis", "test": "Antibacterial activity against Staphylococcus epidermidis ATCC 12228 after 18 hrs", "assay_type": "functional", "conditions": "ATCC 12228, 18 h", "outline": "as §1"}, "Staphylococcus aureus [17]": {"test_system": "Staphylococcus aureus", "test": "Antibacterial activity against Staphylococcus aureus OCC 106 after 18 hrs", "assay_type": "functional", "conditions": "OCC 106, 18 h", "outline": "as §1"}, "[18]": {"test": "Antibacterial activity against Salmonella enterica subspecies enterica serotype Indiana OCC 597 after 18 hrs", "assay_type": "functional, Salmonella enterica subsp. enterica serovar Indiana", "conditions": "OCC 597, 18 h", "outline": "as §1"}, "[19]": {"test": "Antibacterial activity against Salmonella enterica subspecies enterica serotype Poona NCTC 4840 after 18 hrs", "assay_type": "functional, Salmonella enterica subsp. enterica serovar Poona", "conditions": "NCTC 4840, 18 h", "outline": "as §1"}},
  "data": [
    {"smiles": "OC[C@H]1O[C@H](Oc2cc(Cl)ccc2Oc2ccc(Cl)cc2Cl)[C@H](O)[C@@H](O)[C@H]1O", "values": [
      {"measurement": "MIC", "setting": "[1]", "result": "32 to 64", "unit": "µg/mL"},
      {"measurement": "MIC", "setting": "Hafnia alvei", "result": 16, "unit": "µg/mL"},
      {"measurement": "MIC", "setting": "Proteus mirabilis", "result": 32, "unit": "µg/mL"},
      {"measurement": "MIC", "setting": "[2]", "result": "32 to 64", "unit": "µg/mL"},
      {"measurement": "MIC", "setting": "[3]", "result": 16, "unit": "µg/mL"},
      {"measurement": "MIC", "setting": "Klebsiella pneumoniae [4]", "result": 1, "unit": "µg/mL"},
      {"measurement": "MIC", "setting": "Staphylococcus aureus [5]", "result": "8 to 16", "unit": "µg/mL"},
      {"measurement": "MIC", "setting": "Streptococcus agalactiae", "result": "> 256", "unit": "µg/mL"},
      {"measurement": "MIC", "setting": "Escherichia coli [6]", "result": "16 to 64", "unit": "µg/mL"},
      {"measurement": "MIC", "setting": "Citrobacter freundii", "result": 64, "unit": "µg/mL"},
      {"measurement": "MIC", "setting": "Staphylococcus aureus [7]", "result": "8 to 16", "unit": "µg/mL"},
      {"measurement": "MIC", "setting": "Salmonella typhimurium", "result": "32 to 64", "unit": "µg/mL"},
      {"measurement": "MIC", "setting": "Enterococcus faecium", "result": "> 256", "unit": "µg/mL"},
      {"measurement": "MIC", "setting": "Escherichia coli [8]", "result": "16 to 64", "unit": "µg/mL"},
      {"measurement": "MIC", "setting": "Escherichia coli [9]", "result": "16 to 64", "unit": "µg/mL"},
      {"measurement": "MIC", "setting": "Klebsiella aerogenes", "result": 32, "unit": "µg/mL"},
      {"measurement": "MIC", "setting": "[10]", "result": "32 to 64", "unit": "µg/mL"},
      {"measurement": "MIC", "setting": "Staphylococcus aureus [11]", "result": "8 to 16", "unit": "µg/mL"},
      {"measurement": "MIC", "setting": "Enterococcus faecalis", "result": "> 256", "unit": "µg/mL"},
      {"measurement": "MIC", "setting": "[12]", "result": 64, "unit": "µg/mL"},
      {"measurement": "MIC", "setting": "Aeromonas hydrophila", "result": "> 256", "unit": "µg/mL"},
      {"measurement": "MIC", "setting": "Streptococcus pneumoniae", "result": 128, "unit": "µg/mL"},
      {"measurement": "MIC", "setting": "[13]", "result": "8 to 32", "unit": "µg/mL"},
      {"measurement": "MIC", "setting": "Klebsiella pneumoniae [14]", "result": 1, "unit": "µg/mL"},
      {"measurement": "MIC", "setting": "[15]", "result": "32 to 64", "unit": "µg/mL"},
      {"measurement": "MIC", "setting": "[16]", "result": "8 to 32", "unit": "µg/mL"},
      {"measurement": "MIC", "setting": "Staphylococcus aureus [17]", "result": "8 to 16", "unit": "µg/mL"},
      {"measurement": "MIC", "setting": "[18]", "result": "32 to 64", "unit": "µg/mL"},
      {"measurement": "MIC", "setting": "[19]", "result": "32 to 64", "unit": "µg/mL"}
    ]}
  ]
}
